Experimental data gathered from unrelated publications.
Compare with care: the assays were run in different laboratories. pIC50, pKi: −log10 of the molar value.
Target: Cytochrome P450 3A4 (CYP3A4, Homo sapiens, UniProt P08684)
Effect on: enzyme activity
Action: inhibitor

| SMILES | test | system | setting | endpoint | value |
| --- | --- | --- | --- | --- | --- |
| CC1=CC(=O)C(C(C)C)=CC1=O | fluorescence |  | pH 7.4 | pIC50 | 5.92 |
| CCCCC1=NC2(CCCC2)C(=O)N1Cc1ccc(-c2ccccc2S(=O)(=O)Nc2noc(C)c2C)c(COCC)c1 |  |  |  | pKi | 5.20 |
| CCc1cc(/C(C)=N/OCc2ccc(C3CCCCC3)c(C(F)(F)F)c2)ccc1CN1CC(C(=O)O)C1 |  | human, liver microsomes | 20 min, testosterone probe | pIC50 | 6.22 |
| COc1ccc2c(Cc3ccccc3F)c3n(c(=O)c2c1OC)CCc1cc2c(cc1-3)OCO2 |  |  |  | pIC50 | 5.57 |
| O=C(NCCN1CCCC1)c1cc(-c2ccc(CN3CCOCC3)cc2)nc2ccc(F)cc12 |  | human, liver microsomes | midazolam probe | pIC50 | < 4.00 |
| Nc1nc(N)c2nc(CNc3ccc(C(=O)c4ccccc4)cc3)cnc2n1 | luciferase |  |  | pIC50 | 4.36 |
| Cc1ccc2nc(-c3ccccc3)c(CNc3ccc(F)cc3)n2c1 |  |  |  | pIC50 | 6.57 |
| COc1ccc2c(Cc3ccccc3F)c3[n+](cc2c1OC)CCc1cc2c(cc1-3)OCO2 |  |  |  | pIC50 | 6.10 |
| COC(=O)C1CCN(C(=O)c2ccc(SCc3cnc4nc(N)nc(N)c4n3)nc2)CC1 | luciferase |  |  | pIC50 | 4.93 |
| COc1cc2c(c(OC)c1OC)-c1c(cc3c(c1OC)OCO3)C[C@H](C)[C@](C)(O)[C@H]2OC(=O)c1ccccc1 |  |  | 15 min, pH 7.4 | pIC50 | 6.85 |
| Nc1nc(N)c2nc(C(=O)NCc3cccc(C(F)(F)F)c3)cnc2n1 | luciferase |  |  | pIC50 | 4.86 |
| COc1ccn2c(Nc3ccccc3F)c(-c3ccncn3)nc2c1 |  |  |  | pIC50 | 6.57 |
